# From PubChem BioAssay
# Tb MetRS inh: blocks T. brucei methionyl-tRNA synthetase activity; purified T. brucei MetRS, ATP depletion, Kinase-Glo luminescence; inhibition, % at 11.9 µM; 360,000 compounds, 0.4% hits; AID 624268;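 active means inhibition above a per-plate cutoff of the control wells' mean inhibition plus 3 SD, cut at about 5.5% in these data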;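 further: 0% = DMSO wells median and 100% = median of wells with control inhibitor compound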
#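 System: purified T. brucei MetRS enzyme / Detection: Kinase-Glo luciferase luminescence reporting remaining unconsumed ATP / Medium: HEPES buffer with MgCl2, KCl, DTT, spermine, BSA, pyrophosphatase / Replication: singlicate, one well per compound / Evaluation: percent inhibition relative to median high and low control wells / Schedule: 2 h aminoacylation at 25 °C after 15 min preincubation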
# p47phox inh: blocks human p47phox regulatory protein of NADPH oxidases; P14598; p47phox/p22phox peptide binding, fluorescence polarization, 2 h; inhibition, % at 24.7 µM; 220,000 compounds, 0.53% hits; AID 1274;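 further: 0% = p47phox with labelled peptide and 100% = labelled peptide alone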
# SUMO HTRF inh: SUMOylation inhibition | inhibition, % at 35 µM | AID 2006 | 290,000 compounds, 0.36% hits | P63279 | HTRF SUMOylation assay, SAE1/SAE2 + UBC9, in vitro; in the data active means inhibition above about 50%, passing the limit was not always enough
# p97 ATPase inh: blocks human p97 ATPase activity; recombinant p97 ATPase, Kinase-Glo ATP luminescence, 3 h; inhibition, % at 8 µM; 220,000 compounds, 0.42% hits; AID 1481; in the data active means inhibition above about 15%;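 further: 0% = DMSO vehicle and 100% = wells lacking enzyme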
# Target sequence (P55072 whole entry, looked up): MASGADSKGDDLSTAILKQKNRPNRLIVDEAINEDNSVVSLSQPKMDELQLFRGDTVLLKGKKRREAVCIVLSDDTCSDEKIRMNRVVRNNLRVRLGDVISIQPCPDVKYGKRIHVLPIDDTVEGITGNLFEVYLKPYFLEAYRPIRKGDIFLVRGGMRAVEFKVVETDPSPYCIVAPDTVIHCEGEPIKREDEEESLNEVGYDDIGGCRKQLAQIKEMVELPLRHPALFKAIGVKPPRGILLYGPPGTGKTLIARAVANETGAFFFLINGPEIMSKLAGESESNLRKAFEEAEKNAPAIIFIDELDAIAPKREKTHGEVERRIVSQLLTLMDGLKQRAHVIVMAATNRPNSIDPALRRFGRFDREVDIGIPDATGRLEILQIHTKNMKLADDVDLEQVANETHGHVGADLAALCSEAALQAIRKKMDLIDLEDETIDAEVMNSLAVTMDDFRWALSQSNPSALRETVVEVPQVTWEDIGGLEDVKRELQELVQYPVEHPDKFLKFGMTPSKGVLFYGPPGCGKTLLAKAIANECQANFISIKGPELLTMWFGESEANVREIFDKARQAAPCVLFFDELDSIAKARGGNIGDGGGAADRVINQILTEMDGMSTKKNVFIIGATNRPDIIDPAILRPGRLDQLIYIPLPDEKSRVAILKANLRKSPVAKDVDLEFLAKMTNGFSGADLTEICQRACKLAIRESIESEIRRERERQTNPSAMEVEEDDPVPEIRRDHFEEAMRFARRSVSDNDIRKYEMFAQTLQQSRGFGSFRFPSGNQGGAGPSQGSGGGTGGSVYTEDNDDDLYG
# eIF4E-4G inh: blocks eIF4E binding to eIF4G; TR-FRET eIF4E-eIF4GI(517-606) binding, 2 h; 220,000 compounds, 0.37% hits; AID 782; inhibition, % at 21.7 µM;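 further: 0% = full FRET control wells and 100% = background wells lacking eIF4GI fragment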
# 14-3-3 Bad inh: disrupts binding of bovine 14-3-3 zeta to phospho-Bad peptide. P63103. TR-FRET 14-3-3zeta/Dy647-pBad peptide displacement, 1 h. inhibition, % at 21.7 µM. 220,000 compounds, 0.71% hits. AID 781;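 active means inhibition above about 70%, limit read from the data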;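 further: 0% = full 14-3-3 plus peptide FRET controls and 100% = background without 14-3-3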
# An asterisk follows results filed as active; ? = inconclusive; nt = no result given; [ ] = remark or other dose. An excerpt weighted towards active compounds, which were near 1.6% of everything screened.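 How the source made its calls, unless noted: active means inhibition above about 30% (limit read from the data); inactive means the rest.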
SMILES,Tb MetRS inh,p47phox inh,SUMO HTRF inh,p97 ATPase inh,eIF4E-4G inh,14-3-3 Bad inh
COc1ccc(OC)c(C2=NS(=O)(=O)N(C)C(C(=O)NCc3ccco3)=C2)c1,0.0,nt,12.7,nt,nt,nt
c1ccc(CN(CC2=NCCN2)c2ccccc2)cc1,-0.9,-2.6,5.0,3.1,-3.4,-3.3
COC(=O)c1ccc(=O)c2nc3/c(=C/O)c(O)cc(=O)c3[nH]c12,0.2,-10.0,?,4.7,55.3*,73.2*
CC1(C)Cc2c(C#N)c(N)sc(=S)c2CS1,-0.1,51.6*,6.8,8.2,-4.8,62.6
Cc1cccc(NC(=O)CN2C(=O)N/C(=C/c3cc(C)n(-c4cccnc4)c3C)C2=O)c1,0.3,0.1,25.7,4.2,4.0,8.3
COc1ccc(OC)c(CN2C(=O)CSCC2(C)C(=O)NC(C)C)c1 (centres undefined),0.1,nt,nt,nt,nt,nt
CCOC(=O)CSc1nc(NC#N)nc(N(CC)CC)n1,-0.4,-22.4,24.3,3.3,-0.4,14.7
CCOC(=O)[C@]12CCCC=C1N(CCc1ccc(OC)c(OC)c1)C(=O)[C@H](CC(=O)N1CCCC1)C2,-0.5,nt,nt,nt,nt,nt
COc1ccccc1C(=O)NNC(=O)c1sccc1-n1cccc1,-0.4,-6.4,2.2,0.7,-2.8,-19.9
C=CCN(Cc1cn(C)nc1-c1cccc(Cl)c1)C1CCS(=O)(=O)C1 (centres undefined),-0.5,-0.7,16.8,-1.5,-2.0,96.2*
CCn1c2ccccc2c2cc(NC(=O)CSc3nnc(-c4ccc(OC)c(OC)c4)n3N)ccc21,-1.5,-18.1,-8.5,11.7,-2.5,4.9
CCCCOCCCn1c(-c2ccco2)nc2nc3ccccc3nc21,-0.9,-21.1,49.7,-1.8,54.1*,-8.3
Cc1cc(-c2ccccc2)nc2oc(C(=O)NN)c(N)c12,0.4,47.4*,27.4,-1.7,-3.6,-0.2
Cc1ccc(SCc2nc3ccccc3n2CC(=O)Nc2ccccc2)cc1,2.0,-191.5,4.9,-2.2,-6.0,-2.7
Cc1ccc(-c2cc(C(=O)Nc3ccc(S(=O)(=O)Nc4ncccn4)cc3)[nH]n2)c(O)c1C,-0.7,-71.5,30.6,3.5,-9.0,26.5
O=C(Cn1c2ccccc2c(=O)c2ccccc21)N/N=C/c1ccc(N2CCCC2)c([N+](=O)[O-])c1,-0.5,29.3,23.7,-5.7,28.9,98.5*[fluorescence artefact?]
COc1ccc(C(=O)Nc2ccc(S(=O)(=O)Nc3cnc4ccccc4n3)cc2)cc1,0.0,nt,23.0,nt,nt,nt
O=C(/C=C/c1ccc(S(=O)(=O)N2CCOCC2)cc1)NC(CO)C(O)c1ccc([N+](=O)[O-])cc1 (centres undefined),0.2,nt,nt,nt,nt,nt
CC(C)COc1ccc(C(=O)CCN2CCCCC2)cc1,-0.1,-1.9,17.7,-4.1,2.5,79.0*
C/C(=N/NC(=O)C1COc2ccccc2O1)c1ccc(Br)s1 (centres undefined),-0.4,-2.5,6.1,-2.3,97.9*,0.6
N#Cc1c(-n2cccc2/C=N/O)sc2c1CCCC2,-0.8,-6.4,10.9,-5.1,4.4,-3.4
Cc1nc2c(OCc3ccc(OC(F)F)cc3)cccn2c1N(C)C(=O)CCC1CCCC1,-0.3,nt,nt,nt,nt,nt
COC(=O)[C@]12CCCCC=C1N(CCc1ccc(OC)c(OC)c1)C(=O)[C@H](CC(=O)NCC1CCCCC1)C2,-1.0,nt,nt,nt,nt,nt
O=C(CN1C(=O)/C(=C2\SC(=S)N(C3CCS(=O)(=O)C3)C2=O)c2ccccc21)Nc1ccccc1 (centres undefined),0.2,68.9*,9.9,2.6,11.4,81.3*[fluorescence artefact?]
COCCCNC(=O)C[C@H]1C[C@H](C(=O)N(C(C)C)C(C)C)[C@@]2(C)c3[nH]c4cc(-c5ccco5)ccc4c3CCN2C1=O,-0.7,nt,nt,nt,nt,nt
SMILES,Tb MetRS inh,p47phox inh,SUMO HTRF inh,p97 ATPase inh,eIF4E-4G inh,14-3-3 Bad inh
O=C(CCC1CCCN(C(=O)CCCc2ccccc2)C1)N1CCN(c2ccccn2)CC1 (centres undefined),-0.1,94.8*,7.6,-4.4,2.5,-9.4
O=C(NC1CCCC1)C1CCCN1S(=O)(=O)c1cccc2cccnc12 (centres undefined),-0.4,-10.2,13.9,5.5,5.7,3.9
O=C(NCCCN1CCOCC1)C(=O)NCC1OCCN1S(=O)(=O)c1ccc(Cl)cc1 (centres undefined),-0.4,nt,nt,nt,nt,nt
Cc1ccc(OCC(=O)NC2=NCCS2)cc1,0.0,46.7*,-0.7,-2.5,-1.9,-3.8
COCc1cccc(-c2csc(C(C)(O)c3cccc(F)c3)n2)c1 (centres undefined),-0.2,nt,nt,nt,nt,nt
COc1cc(C(c2nnnn2C2CCCC2)N2CCN(C)CC2)cc(OC)c1OC (centres undefined),-1.8,-0.3,18.8,-2.5,-2.4,79.7*
c1ccc2c(CSc3nnc(-c4ccncc4)o3)cccc2c1,-0.5,-9.6,24.8,-12.3,11.0,78.0*
COc1ccc(OC)c2c1C(=O)C(Cl)=C(Cl)C2=O,-0.7,90.3*,24.0,12.6,7.4,6.7
COCCCNCCCCOc1c(Cl)cc(C)cc1Br,-0.6,-2.1,10.1,-5.9,0.4,79.2*
COc1cc(C(=O)NS(=O)(=O)c2ccccc2C)ccc1Cc1cn(C)c2ccc(NC(=O)OC3CCCC3)cc12,nt,-42.9,72.5*,0.1,17.4,4.7
Oc1ccc(/C=N/NC(=S)Nc2cccnc2)cc1O,0.8,8.1,24.4,7.3,-1.5,83.9*[fluorescence artefact?]
Cc1cc(C)n2c(NC3CCCCC3)c(CC(C)C)nc2n1,-1.0,nt,nt,nt,nt,nt
CCOC(=O)N1CCC(NC(=O)c2ccc3nc4ccccc4c(=O)n3c2)CC1,nt,39.4*,35.8,1.2,5.1,-8.4
CCN1CCCC1Cn1cnc2c([nH]c3ccc(C)cc32)c1=O (centres undefined),0.7,0.6,2.2,5.0,-5.5,0.6
CC(=O)Nc1cccc(-c2nc3ccccc3[nH]2)c1,0.2,-4.1,4.4,5.4,0.7,-4.4
CC(C)CC(=O)N1CCC(N2CCN(c3ccccc3)CC2)CC1,0.1,-5.0,10.6,2.0,50.2*,51.8
COc1ccc(Cc2nnc(NC(=O)CSc3ccc(C)cc3)s2)cc1OC,0.0,-3.4,17.5,-0.6,-5.3,-8.0
O=C(CCC1CCCN(C(=O)Cc2cccc(F)c2)C1)N1CCN(c2ccccn2)CC1 (centres undefined),0.7,-2.9,-12.9,-6.2,0.9,-0.8
COc1cccc(C(=O)NC(=S)Nc2ccc3oc(=O)ccc3c2)c1,-0.6,37.3*,-8.1,5.6,-8.1,0.7
Cc1ccc(-n2ncc3c2CC(C)(C)CC3NC(=O)CCc2cccnc2)cc1 (centres undefined),-0.5,nt,-10.2,nt,nt,nt
Cc1ccc(CNC(=O)CN(C)S(=O)(=O)c2cccs2)cc1,2.1,-0.1,13.3,0.3,-0.1,85.7*
Cn1cnnc1Sc1ccc(C(=O)OCC(=O)Nc2cc(Cl)cc(Cl)c2)cc1[N+](=O)[O-],-1.3,-13.7,-0.7,-3.8,29.2,85.9*[fluorescence artefact?]
CC1(C(=O)NCC2CCCCC2)CCN1CCc1ccccc1 (centres undefined),0.1,nt,nt,nt,nt,nt
Cc1ccc(-c2nn(CC(=O)NCc3cc(-c4nn(C)c(=O)c5ccccc45)ccc3C)c(=O)c3ccccc23)cc1,-0.1,59.2*,47.0,2.0,25.8,71.7*
Cc1ccc(OCC(=O)c2c(O)c3ccccc3oc2=O)cc1C,0.2,-23.7,-4.9,2.8,1.2,74.2*
